Test results as given in ChEMBL document CHEMBL1124344, “5-Piperazinylalkyl-2(3H)-oxazolones with neuroleptic activity” (J Med Chem, 1989).

Experiments:
Rattus norvegicus [1] = test: Antagonistic activity against amphetamine-induced stereotypy, after 5 hour of peroral administration in rats; type: functional; details: po
How it was run: (§1)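 Male rats dosed orally (arabic gum suspension, 10 mL/kg, fasted overnight) 1 or 5 h beforehand. Amphetamine 7.5 mg/kg iv, with stereotyped movements scored as present or absent 1 h later. ED50 is the dose inhibiting stereotypy in 50% of rats, by probit analysis. Parenthetical entries give the maximal dose and percent activity.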

Mus musculus [2] = test: Suppression of aggressive behavior, after 5 hour of peroral administration in mouse; type: functional; details: po
How it was run: (§2)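 Male mice made aggressive by isolation in individual black cages for about 1 month plus weekly testosterone cyclopentylpropionate 250 mg/kg sc; pairs preselected for attack on a nonisolated male within 15 min. Oral dosing (arabic gum, 10 mL/kg) 1 or 5 h before test, overnight fast. ED50 = dose suppressing aggression in 50% of animals, probit analysis.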

Mus musculus [3] = test: Activity of inclined screen in mouse, after 1 hour of peroral administration in mouse; type: functional; details: po
How it was run: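 Male mice dosed orally (arabic gum suspension, 10 mL/kg, fasted overnight) 1 or 5 h before testing. Placed for 1 h on a wire screen bent at 60° to the horizontal. Ataxic or miorelaxed mice slide off. ED50 is the dose at which 50% of mice fall, by probit analysis. Ten animals per dose, with vehicle controls.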

Rattus norvegicus [4] = test: Inhibition against conditioned avoidance response, after 1 hour of peroral administration in rats; type: functional; details: po
How it was run: (§3)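 Male rats were trained in a shuttle box to avoid grid-floor shock by crossing compartments during a warning period. Dosing was oral as a gum arabic suspension at 10 mL/kg after an overnight fast. Percent inhibition was computed against a pretraining test. ED50 is the dose giving 50% inhibition.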

Mus musculus [5] = test: Antagonistic activity against amphetamine-induced hypermotility, after 5 hour of peroral administration in mouse; type: functional; details: po
How it was run: (§4)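 Male mice in groups of five, fasted overnight, given oral drug in arabic gum suspension (10 mL/kg) 1 or 5 h ahead. Amphetamine 4 mg/kg ip given 30 min after drug. Ten minutes later locomotion is recorded for 15 min in a photocell actophotometer. ED50 is 50% reduction versus control hypermotility, by probit analysis. Parenthetical entries give the maximal dose and percent activity.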

Mus musculus [6] = test: Anticonvulsant activity against tryptamine-induced convulsions, after 1 hour of peroral administration in mouse; type: functional; details: po
How it was run: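 Compounds were dosed as bases suspended in arabic gum at 10 mL/kg orally, after an overnight fast, with vehicle controls. Protection meant no bilateral forepaw clonic seizures or head twitches (tryptamine), or no tonic hind-limb extension (the other two). ED50 is the dose protecting 50%, by probit analysis.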

Mus musculus [7] = test: Potentiation against pentobarbital-induced sleeping, after 1 hour of peroral administration in mouse; type: functional; details: po
How it was run: (§5)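 Female mice fasted overnight, dosed orally 1 or 5 h beforehand as arabic gum suspension, 10 mL/kg, with vehicle controls. Subhypnotic pentobarbital 10 mg/kg iv; 3 min later placed on back, effect scored as complete loss of righting reflex for at least 15 s. ED50 = dose producing this in 50% of mice, probit analysis.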

Rattus norvegicus [8] = test: Antagonistic activity against apomorphine-induced stereotypy, after 1 hour of peroral administration in rats; type: functional; details: po
How it was run: (§6)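 Male rats fasted overnight and given oral doses in arabic gum suspension (10 mL/kg) 1 h, or 1 and 5 h, before challenge. Apomorphine 3 mg/kg iv, with stereotypy observed 20 min later. ED50 is the dose inhibiting stereotypy in 50% of rats, per Janssen's method. Parenthetical entries give the maximal dose and percent activity.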

Mus musculus [9] = test: Inhibition of spontaneous motor activity, after 1 hour of peroral administration in mouse; type: functional; details: po
How it was run: (§7)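 Mice fasted overnight, then dosed orally with compound (weighed as base) suspended in arabic gum, 10 mL/kg, with vehicle controls; 1 h pretreatment for screening tests, 1 or 5 h for others. Groups of five; locomotor activity counted 10 min in photocell activity cage, at least two groups per dose. ED50 = dose giving 50% inhibition versus controls, by probit analysis.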

Mus musculus [10] = test: Inhibition of spontaneous motor activity, after 5 hour of peroral administration in mouse; type: functional; details: po; how it was run: as §7
Rattus norvegicus [11] = test: Antagonistic activity against amphetamine-induced stereotypy, after 1 hour of peroral administration in rats; type: functional; details: po; how it was run: as §1
Mus musculus [12] = test: Contractile activity in skeletal muscles, after 5 hour of peroral administration in mouse; type: functional; details: Muscle tissue, po
How it was run: (§8)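 Male mice were placed for 1 h on a 60° inclined wire screen just after dosing and 4 h later. In a second test, trained mice hung by the forepaws from a horizontal 1.8 mm wire 15 cm up; normal mice touch it with a hind paw within 2 s and stay ≥1 min. ED50 is the dose making 50% fall. Dosing was oral in gum arabic suspension at 10 mL/kg after an overnight fast.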

Mus musculus [13] = test: Inhibition against apomorphine-induced climbing, after 5 hour of peroral administration in mouse; type: functional; details: po
How it was run: (§9)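 Mice were dosed orally (gum arabic suspension, 10 mL/kg, fasted), then given apomorphine 1 mg/kg sc and placed in cylindrical cages with vertical metal bars. Climbing was scored 0 for four paws on the floor, 1 for forefeet on the wall, 2 for four paws on the wall. ED50 is the dose halving the control score.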

Rattus norvegicus [14] = test: Activity to evoke catalepsy, after 1 hour of peroral administration in rats; type: functional; details: po
How it was run: (§10)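 Rats fasted overnight and given oral doses in arabic gum suspension (10 mL/kg), 1 h before screening or 1 and 5 h before profile testing. Forelegs placed on a horizontal bar 7 cm high, three times at 5-min intervals. Immobility of at least 15 s counts as catalepsy. ED50 is the dose giving catalepsy in 50% of rats, by probit analysis. Parenthetical entries give the maximal dose and percent activity.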

Rattus norvegicus [15] = test: Inhibition against conditioned avoidance response, after 5 hour of peroral administration in rats; type: functional; details: po; how it was run: as §3
Mus musculus [16] = test: Inhibition against apomorphine-induced turning, after 1 hr of peroral administration in mouse; type: functional; details: po
How it was run: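 Mice were lesioned unilaterally with intranigrostriatal 6-hydroxydopamine (20 µg). At 7 days, strong contraversive turners 15 min after apomorphine 2 mg/kg ip were selected. A week later they were dosed orally and rechallenged. Fewer than six full rotations in 2 min counted as protection. ED50 is the dose protecting 50%.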

Rattus norvegicus [17] = test: Antagonistic activity against apomorphine-induced stereotypy, after 5 hour of peroral administration in rats; type: functional; details: po; how it was run: as §6
Mus musculus [18] = test: Inhibition against apomorphine-induced climbing, after 1 hour of peroral administration in mouse; type: functional; details: po; how it was run: as §9
Mus musculus [19] = test: Antagonistic activity against amphetamine-induced hypermotility, after 1 hour of peroral administration in mouse; type: functional; details: po; how it was run: as §4
Mus musculus [20] = test: Potentiation against pentobarbital-induced sleeping, after 5 hour of peroral administration in mouse; type: functional; details: po; how it was run: as §5
Rattus norvegicus [21] = test: Activity to evoke catalepsy, after 5 hour of peroral administration in rats; type: functional; details: po; how it was run: as §10
Mus musculus [22] = test: Suppression of aggressive behavior, after 1 hour of peroral administration in mouse; type: functional; details: po; how it was run: as §2
Mus musculus [23] = test: Antagonistic activity against amphetamine-induced Hypermobility in mouse by administering perorally; type: functional; details: po; how it was run: as §4
Mus musculus [24] = test: Inhibition of spontaneous motor activity in mouse, by administering perorally; type: functional; details: po; how it was run: as §7
Canis familiaris = test: Antagonistic activity against apomorphine-induced emesis, after 5 hour of peroral administration in dogs; type: functional; details: Canis lupus familiaris, po
How it was run: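 Male and female dogs pretreated orally, then challenged with apomorphine 0.3 mg/kg sc. Complete protection from vomiting for 30 min after apomorphine is the criterion. ED50 is the dose protecting 50% of dogs, per Janssen's method.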

[25] = Lethal dose in mice (LD50) following i.p. dosing; type: toxicity, organism-based; details: mouse, in vivo, ip
How it was run: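 Acute toxicity tested in mice by the intraperitoneal route. LD50 is the dose killing 50% of treated mice, computed by Finney probit analysis; values are approximate.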

Mus musculus [26] = test: Contractile activity in skeletal muscles, after 1 hour of peroral administration in mouse; type: functional; details: Muscle tissue, po; how it was run: as §8

| Compound | ED50 (Rattus norvegicus [1]) | ED50 (Mus musculus [2]) | ED50 (Mus musculus [3]) | ED50 (Rattus norvegicus [4]) | ED50 (Mus musculus [5]) | ED50 (Mus musculus [6]) | ED50 (Mus musculus [7]) | ED50 (Rattus norvegicus [8]) | ED50 (Mus musculus [9]) | ED50 (Mus musculus [10]) | ED50 (Rattus norvegicus [11]) | ED50 (Mus musculus [12]) | ED50 (Mus musculus [13]) | ED50 (Rattus norvegicus [14]) | ED50 (Rattus norvegicus [15]) | ED50 (Mus musculus [16]) | ED50 (Rattus norvegicus [17]) | ED50 (Mus musculus [18]) | ED50 (Mus musculus [19]) | ED50 (Mus musculus [20]) | also measured |
| --- | --- | --- | --- | --- | --- | --- | --- | --- | --- | --- | --- | --- | --- | --- | --- | --- | --- | --- | --- | --- | --- |
| O=C(CCCN1CCC(O)(c2ccc(Cl)cc2)CC1)c1ccc(F)cc1 [HALOPERIDOL] | 0.39 mg/kg | 0.29 mg/kg | 6.8 mg/kg | 0.23 mg/kg | 0.28 mg/kg | 1.1 mg/kg | 7 mg/kg | 1.1 mg/kg | 0.16 mg/kg | 0.35 mg/kg | 0.27 mg/kg | 15 mg/kg | 0.045 mg/kg | 15.4 mg/kg | 0.32 mg/kg | 0.32 mg/kg | 1.8 mg/kg | 0.12 mg/kg | 0.12 mg/kg | 3.1 mg/kg | – |
| COc1ccccc1N1CCN(CCc2oc(=O)[nH]c2-c2ccc(F)cc2)CC1 [ZOLOPERONE] | 12.4 mg/kg | 4.7 mg/kg | 91 mg/kg | 3.5 mg/kg | 15 mg/kg | 9.8 mg/kg | 41.1 mg/kg | 10.4 mg/kg | 4.6 mg/kg | 20.3 mg/kg | 5.3 mg/kg | 62.5 mg/kg | 4 mg/kg | 55.6 mg/kg | 11.6 mg/kg | 15.9 mg/kg | 60.7 mg/kg | 0.42 mg/kg | 4 mg/kg | 37.3 mg/kg | ED50 (Rattus norvegicus [21]): 21.5 mg/kg; ED50 (Mus musculus [22]): 4.7 mg/kg; ED50 (Mus musculus [23]): 4 mg/kg; ED50 (Mus musculus [24]): 4.6 mg/kg; ED50 (Canis familiaris): 1.5 mg/kg; LD50 [25]: > 2000 mg/kg |
| CN(C)CCCN1c2ccccc2Sc2ccc(Cl)cc21 [CHLORPROMAZINE] | 13.6 mg/kg | 3.1 mg/kg | 5.4 mg/kg | 6.8 mg/kg | 2.4 mg/kg | 3.4 mg/kg | 3.2 mg/kg | 28.9 mg/kg | – | – | 19.4 mg/kg | 10.3 mg/kg | 2.2 mg/kg | 10.3 mg/kg | 10.3 mg/kg | 4.4 mg/kg | 41.6 mg/kg | 2 mg/kg | 4.1 mg/kg | 3.3 mg/kg | ED50 (Mus musculus [26]): 36.5 mg/kg |
| O=c1[nH]c(-c2ccc(F)cc2)c(CCN2CCN(c3cc(Cl)cc(Cl)c3)CC2)o1 [LODIPERONE] | 4.2 mg/kg | 8.5 mg/kg | – | – | 1.9 mg/kg | – | – | – | 2.7 mg/kg | 2.5 mg/kg | 13.5 mg/kg | 200 mg/kg | 0.21 mg/kg | – | 6.4 mg/kg | 0.84 mg/kg | 106 mg/kg | 0.37 mg/kg | 1.5 mg/kg | – | ED50 (Rattus norvegicus [21]): 24.3 mg/kg; ED50 (Mus musculus [22]): 23.8 mg/kg; ED50 (Mus musculus [23]): 1.5 mg/kg; ED50 (Mus musculus [24]): 2.7 mg/kg; ED50 (Mus musculus [26]): 200 mg/kg; ED50 (Canis familiaris): 2.5 mg/kg; LD50 [25]: > 2000 mg/kg |
| COc1ccccc1N1CCN(CCCC(=O)c2ccc(F)cc2)CC1 [FLUANISONE] | 50 mg/kg | 20.1 mg/kg | 49 mg/kg | 25 mg/kg | 18 mg/kg | 12.5 mg/kg | 20.7 mg/kg | 63.2 mg/kg | – | – | 17.8 mg/kg | 50 mg/kg | 15 mg/kg | 18 mg/kg | 50 mg/kg | 14.7 mg/kg | – | 5 mg/kg | 16.4 mg/kg | – | ED50 (Rattus norvegicus [21]): 13.9 mg/kg; ED50 (Mus musculus [22]): 6.1 mg/kg; ED50 (Mus musculus [23]): 16.4 mg/kg; ED50 (Mus musculus [24]): 7.7 mg/kg; ED50 (Mus musculus [26]): 20 mg/kg; ED50 (Canis familiaris): 8.6 mg/kg; LD50 [25]: 180 mg/kg |
